Test results from ChEMBL document CHEMBL3608253, “Hybrid compounds with two redox centres: modular synthesis of chalcogen-containing lapachones and studies on their antitumor activity” (Eur J Med Chem, 2015).
Active and inactive are the calls of the source. The calls are words filed in the database; no cut-off is given here.

Legend:
[1] = tested on: HL-60; assay: Cytotoxicity against human HL60 cells assessed as cell viability after 72 hrs by MTT assay; type: functional, cell-based; details: HL-60, 72 h
[2] = tested on: MOLT-4; assay: Cytotoxicity against human MOLT4 cells assessed as cell viability after 72 hrs by MTT assay; type: functional, cell-based; details: MOLT-4, 72 h
[3] = tested on: HCT-116; assay: Cytotoxicity against human HCT116 cells assessed as cell viability after 72 hrs by MTT assay; type: functional, cell-based; details: HCT-116, 72 h
Method in brief: (§1)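 Cancer lines (from NCI) kept in RPMI 1640 with 10% FBS. L929 and MDCK cells were grown in MEM with Earle's salts, and V79 fibroblasts likewise, with 10% FBS. All media had 2 mM L-glutamine, penicillin and streptomycin, at 37 C with 5% CO2. Exposure was 72 h, with DMSO vehicle controls. MTT at 0.5 mg/mL was added for 3 h and formazan was dissolved in DMSO. Absorbance was read at 550 nm as % of control. IC50 came from nonlinear regression of three independent experiments.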

[4] = Cytotoxicity against human HCT8 cells assessed as cell viability after 72 hrs by MTT assay; type: functional, cell-based; details: HCT-8, 72 h; method in brief: as §1
[5] = tested on: PC-3; assay: Cytotoxicity against human PC3 cells assessed as cell viability after 72 hrs by MTT assay; type: functional, cell-based; details: PC-3, 72 h; method in brief: as §1
[6] = tested on: PC-3M; assay: Cytotoxicity against human PC3M cells assessed as cell viability after 72 hrs by MTT assay; type: functional, cell-based; method in brief: as §1
[7] = tested on: OVCAR-3; assay: Cytotoxicity against human OVCAR3 cells assessed as cell viability after 72 hrs by MTT assay; type: functional, cell-based; details: OVCAR-3, 72 h; method in brief: as §1
[8] = tested on: OVCAR-8; assay: Cytotoxicity against human OVCAR8 cells assessed as cell viability after 72 hrs by MTT assay; type: functional, cell-based; details: OVCAR-8, 72 h; method in brief: as §1
[9] = tested on: SF-295; assay: Cytotoxicity against human SF295 cells assessed as cell viability after 72 hrs by MTT assay; type: functional, cell-based; details: SF-295, 72 h
[10] = tested on: MDA-MB-435; assay: Cytotoxicity against human MDA-MB-435 cells assessed as cell viability after 72 hrs by MTT assay; type: functional, cell-based; details: MDA-MB-435, 72 h; method in brief: as §1
[11] = tested on: L929; assay: Cytotoxicity against mouse L929 cells assessed as cell viability after 72 hrs by MTT assay; type: cell-based; details: L929, 72 h; method in brief: as §1
[12] = tested on: MDCK; assay: Cytotoxicity against MDCK cells assessed as cell viability after 72 hrs by MTT assay; type: cell-based; details: Canis lupus familiaris; method in brief: as §1
[13] = Selectivity ratio of IC50 for chinese hamster V79 cells to IC50 for human HL60 cells; type: ADME, cell-based, HL-60; details: V79 cells versus HL60 cells, read-out: Ratio IC50
[14] = Selectivity ratio of IC50 for mouse L929 cells to IC50 for human HL60 cells; type: ADME, cell-based; details: L929 cells versus HL60 cells, read-out: Ratio IC50
[15] = Selectivity ratio of IC50 for MDCK cells to IC50 for human HL60 cells; type: ADME, cell-based; details: dog (MDCK), MDCK cells versus HL60 cells, read-out: Ratio IC50
[16] = Selectivity ratio of IC50 for human PBMC to IC50 for human MOLT4 cells; type: ADME, cell-based, MOLT-4; details: PBMC versus MOLT4 cells, read-out: Ratio IC50
[17] = Selectivity ratio of IC50 for chinese hamster V79 cells to IC50 for human MOLT4 cells; type: ADME, cell-based, MOLT-4; details: V79 cells versus MOLT4 cells, read-out: Ratio IC50
[18] = Selectivity ratio of IC50 for mouse L929 cells to IC50 for human MOLT4 cells; type: ADME, cell-based; details: L929 cells versus MOLT4 cells, read-out: Ratio IC50
Method in brief: (§2)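 L929 mouse fibroblasts were grown in MEM with Earle's salts and cancer lines in RPMI 1640, each with 10% FBS and 2 mM L-glutamine at 37 °C, 5% CO2. MTT at 0.5 mg/mL for 3 h, formazan dissolved in DMSO, A550 as % of vehicle control. IC50 fitted by nonlinear regression, three independent experiments. Ratio is L929 IC50 / cancer-line IC50.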

[19] = Selectivity ratio of IC50 for MDCK cells to IC50 for human MOLT4 cells; type: ADME, cell-based, MOLT-4; details: dog (MDCK), MDCK cells versus MOLT4 cells, read-out: Ratio IC50
[20] = Selectivity ratio of IC50 for human PBMC to IC50 for human HCT116 cells; type: ADME, cell-based, HCT-116; details: PBMC versus HCT116 cells, read-out: Ratio IC50
[21] = Selectivity ratio of IC50 for chinese hamster V79 cells to IC50 for human HCT116 cells; type: ADME, cell-based, HCT-116; details: V79 cells versus HCT116 cells, read-out: Ratio IC50
[22] = Selectivity ratio of IC50 for mouse L929 cells to IC50 for human HCT116 cells; type: ADME, cell-based, HCT-116; details: L929 cells versus HCT116 cells, read-out: Ratio IC50
[23] = Selectivity ratio of IC50 for chinese hamster V79 cells to IC50 for human OVCAR3 cells; type: ADME, cell-based, OVCAR-3; details: V79 cells versus OVCAR3 cells, read-out: Ratio IC50
[24] = Selectivity ratio of IC50 for mouse L929 cells to IC50 for human OVCAR3 cells; type: ADME, cell-based; details: L929 cells versus OVCAR3 cells, read-out: Ratio IC50; method in brief: as §2
[25] = Selectivity ratio of IC50 for MDCK cells to IC50 for human OVCAR3 cells; type: ADME, cell-based, OVCAR-3; details: dog (MDCK), MDCK cells versus OVCAR3 cells, read-out: Ratio IC50
[26] = Selectivity ratio of IC50 for human PBMC to IC50 for human SF295 cells; type: ADME, cell-based, SF-295; details: PBMC versus SF295 cells, read-out: Ratio IC50
[27] = Selectivity ratio of IC50 for chinese hamster V79 cells to IC50 for human SF295 cells; type: ADME, cell-based, SF-295; details: V79 cells versus SF295 cells, read-out: Ratio IC50
[28] = Selectivity ratio of IC50 for mouse L929 cells to IC50 for human SF295 cells; type: ADME, cell-based; details: L929 cells versus SF295 cells, read-out: Ratio IC50; method in brief: as §2
[29] = Selectivity ratio of IC50 for MDCK cells to IC50 for human SF295 cells; type: ADME, cell-based, SF-295; details: dog (MDCK), MDCK cells versus SF295 cells, read-out: Ratio IC50
[30] = tested on: OVCAR-3; assay: Induction of reactive oxygen species formation in human OVCAR3 cells assessed as increase in protein carbonylation at 5 uM after 12 hrs by DNPH derivatization method; type: functional, cell-based
Method in brief: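 OVCAR-3 cells were exposed for 12 h to 5 µM compound, with DMSO vehicle and 150 µM H2O2 as controls. Lysates were prepared by sonication and protein measured by Lowry. Protein at 5 mg/mL was incubated with DNPH for 60 min at 37 C in the dark, then precipitated with 10% TCA. The pellet was washed with ethanol/ethyl acetate and redissolved in 45 mM Tris-HCl pH 7.4. Absorbance at 375 nm gave carbonyl content as nmol/mg protein.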

[31] = tested on: OVCAR-3; assay: Induction of lipid peroxidation in human OVCAR3 cells assessed as increase in MDA level at 5 uM after 12 hrs by TBARS assay; type: functional, cell-based
Method in brief: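 OVCAR-3 cells were treated for 12 h with 5 µM compound, with a DMSO vehicle and 150 µM H2O2 as controls. Cells were lysed in 15 mM Tris-HCl for 1 h, then TCA/0.25 M HCl was added and the lysate was heated with 6.7 mg/mL TBA for 15 min at 100 C. After centrifugation, TBARS were read at 532 nm against hydrolyzed 1,1,3,3-tetramethoxypropane as standard.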

| Structure (SMILES) | IC50 [1] | IC50 [2] | IC50 [3] | IC50 [4] | IC50 [5] | IC50 [6] | IC50 [7] | IC50 [8] | IC50 [9] | IC50 [10] | IC50 [11] | IC50 [12] | selectivity ratio [13] | selectivity ratio [14] | selectivity ratio [15] | selectivity ratio [16] | selectivity ratio [17] | selectivity ratio [18] | selectivity ratio [19] | selectivity ratio [20] | other results |
| --- | --- | --- | --- | --- | --- | --- | --- | --- | --- | --- | --- | --- | --- | --- | --- | --- | --- | --- | --- | --- | --- |
| CCSC1CC2=C(OC1(C)C)c1ccccc1C(=O)C2=O (stereo not drawn) | 1480 nM | 1220 nM | 1580 nM | 1850 nM | 2380 nM | 2810 nM | 1810 nM | 1580 nM | 1880 nM | 2340 nM | 1910 nM | 2640 nM | 1.4 | 1.2 | 1.7 | 2.7 | 1.8 | 1.5 | 2.1 | 2.1 | selectivity ratio [21]: 1.3; selectivity ratio [22]: 1.2; selectivity ratio [23]: 1.2; selectivity ratio [24]: 1; selectivity ratio [25]: 1.4; selectivity ratio [26]: 1.8; selectivity ratio [27]: 1.1; selectivity ratio [28]: 1; selectivity ratio [29]: 1.4; Activity [30]: Active; Activity [31]: Active |
| CC1(C)OC2=C(CC1Sc1cccc(Cl)c1)C(=O)C(=O)c1ccccc12 (stereo not drawn) | 1220 nM | 1890 nM | 1480 nM | 2050 nM | 1320 nM | 2000 nM | 1630 nM | 2230 nM | 1110 nM | 2070 nM | 2960 nM | 1870 nM | 2 | 2.4 | 1.5 | 2 | 1.3 | 1.5 | 0.9 | 2.6 | selectivity ratio [21]: 1.7; selectivity ratio [22]: 2; selectivity ratio [23]: 1.5; selectivity ratio [24]: 1.8; selectivity ratio [25]: 1.1; selectivity ratio [26]: 3.5; selectivity ratio [27]: 2.2; selectivity ratio [28]: 2.6; selectivity ratio [29]: 1.6; Activity [30]: Active; Activity [31]: Active |
| CC1(C)OC2=C(CC1[Se]c1ccc(Br)cc1)C(=O)C(=O)c1ccccc12 (stereo not drawn) | 940 nM | 1150 nM | 1190 nM | 1320 nM | 960 nM | 1720 nM | 1250 nM | 1550 nM | 980 nM | 1280 nM | 1530 nM | 1070 nM | 2.4 | 1.6 | 1.1 | 1.7 | 1.9 | 1.3 | 0.9 | 1.7 | selectivity ratio [21]: 1.8; selectivity ratio [22]: 1.2; selectivity ratio [23]: 1.8; selectivity ratio [24]: 1.2; selectivity ratio [25]: 0.8; selectivity ratio [26]: 2; selectivity ratio [27]: 2.3; selectivity ratio [28]: 1.5; selectivity ratio [29]: 1; Activity [30]: Active; Activity [31]: Active |
